In ChEMBL document CHEMBL2062453, “Lead optimization through VLAK protocol: new annelated pyrrolo-pyrimidine derivatives as antitumor agents” (2012):

Columns and labels:
Format in all cases: functional
K562 = test: Cytotoxicity against human K562 cells after 48 hrs by SRB assay; conditions: K562, 48 h
Procedure, shortened: (§1)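 NCI 60-cell five-dose screen. Cells grown in RPMI 1640 with 5% FBS and 2 mM glutamine, plated at 5000–40,000 cells/well, and preincubated 24 h at 37 °C in 5% CO2. Time-zero plates fixed with TCA. Five serial dilutions of DMSO stock added, then 48 h exposure. TCA fixation, 0.4% SRB staining, absorbance read at 515 nm. GI50 from [(Ti−Tz)/(C−Tz)]×100 = 50.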

SR = test: Cytotoxicity against human SR cells after 48 hrs by SRB assay
Procedure, shortened: (§2)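 NCI 60-panel five-dose screen. Cells in RPMI 1640 with 5% FBS and 2 mM glutamine, plated at 5000–40,000 cells/well and preincubated 24 h at 37 °C under 5% CO2. Five 10-fold or half-log dilutions were added from a DMSO stock for 48 h. Cells were TCA-fixed (SR settled cells: 16% final), SRB-stained and read at 515 nm. GI50 was taken where (Ti−Tz)/(C−Tz)×100 = 50.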

IGROV-1 = test: Cytotoxicity against human IGROV1 cells after 48 hrs by SRB assay; conditions: IGROV-1, 48 h; procedure, shortened: as §1
UACC-257 = test: Cytotoxicity against human UACC257 cells after 48 hrs by SRB assay; conditions: UACC-257, 48 h; procedure, shortened: as §2
[1] = read-out: pLC50 (the source's name) (converted)

SMILES: CSC1=Nc2c(c(C)c(-c3ccccc3)n2CCCCl)C2=NC(=O)CN12
- GI50 (K562): 5.75 µM
- CC50 (K562; [1]): > 100 µM
- TGI (K562; read-out: pTGI): > 100 µM
- GI50 (SR): 3.47 µM
- CC50 (SR; [1]): > 100 µM
- TGI (SR; read-out: pTGI): > 100 µM
- GI50 (IGROV-1): 3.55 µM
- CC50 (IGROV-1; [1]): 95.5 µM
- TGI (IGROV-1; read-out: pTGI (converted)): 21.4 µM
- GI50 (UACC-257): 12.6 µM
- CC50 (UACC-257; [1]): 64.6 µM
- TGI (UACC-257; read-out: pTGI (converted)): 28.2 µM
